Activity calls are given as the source filed them. No cut-off for these calls is given here.
Experiments:
IGROV-1 = assay: Antiproliferative activity against human IGROV1 cells after 3 days by sulforhodamine B assay; format: functional; details: IGROV-1, 72 h
In short: (§1)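 Tested in the NCI 60 cell line panel. GI50 is the concentration giving 50% inhibition of cell growth, and values are the mean of two series of tests.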

SK-MEL-28 = assay: Antiproliferative activity against human SK-MEL-28 cells after 3 days by sulforhodamine B assay; format: functional; details: SK-MEL-28, 72 h; in short: as §1
[1] = target: T1, Casein kinase II (Homo sapiens) (UniProt P67870+P68400+P19784); assay: Inhibition of CK2 in human HEK293 cells assessed as reduction of Akt phosphorylation at S473 at 0.25 to 8 uM after 2 hrs by Western blot analysis; format: cell-based
In short: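 Cells were lysed in urea lysis buffer (6 M urea, NaF, Na3VO4, protease inhibitors). 20–40 µg protein was run on 10% SDS-PAGE and detected by ECL. Primary antibodies (pAkt S473, PARP, β-actin loading control) were used at 1:1000 overnight at 4 °C. DMSO was the vehicle control. For the pAkt blots, cells were treated for 2 h with Ly294002 as positive control.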

[2] = target: Cyclin-dependent kinase 1/cyclin B1 (Homo sapiens) (UniProt P06493+P14635); assay: Inhibition of CDK1/CycB1 (unknown origin) assessed as residual activity at 10 uM relative to control; format: protein-complex assay
Cyclin-dependent kinase 1/cyclin B1 (Homo sapiens), sequence (P06493 whole entry, looked up): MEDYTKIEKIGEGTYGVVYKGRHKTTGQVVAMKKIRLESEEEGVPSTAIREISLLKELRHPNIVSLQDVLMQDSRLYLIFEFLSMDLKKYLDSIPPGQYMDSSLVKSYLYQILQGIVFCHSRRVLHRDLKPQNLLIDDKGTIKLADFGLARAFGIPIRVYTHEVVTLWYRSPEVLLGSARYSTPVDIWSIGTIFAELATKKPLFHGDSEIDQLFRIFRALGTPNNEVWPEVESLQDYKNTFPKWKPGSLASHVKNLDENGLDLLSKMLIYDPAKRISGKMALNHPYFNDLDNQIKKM
Cyclin-dependent kinase 1/cyclin B1 (Homo sapiens), sequence (P14635 whole entry, looked up): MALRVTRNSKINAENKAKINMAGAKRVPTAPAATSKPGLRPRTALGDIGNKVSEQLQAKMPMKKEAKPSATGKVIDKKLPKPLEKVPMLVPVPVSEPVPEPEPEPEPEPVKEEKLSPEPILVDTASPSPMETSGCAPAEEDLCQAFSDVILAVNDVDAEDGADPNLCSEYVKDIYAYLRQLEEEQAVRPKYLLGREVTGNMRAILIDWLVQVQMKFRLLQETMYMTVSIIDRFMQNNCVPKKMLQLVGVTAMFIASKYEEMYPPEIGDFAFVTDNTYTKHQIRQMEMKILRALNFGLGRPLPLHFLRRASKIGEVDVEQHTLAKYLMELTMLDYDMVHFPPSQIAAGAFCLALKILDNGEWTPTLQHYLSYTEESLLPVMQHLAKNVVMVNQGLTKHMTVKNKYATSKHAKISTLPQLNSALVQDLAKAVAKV

[3] = target: 3-phosphoinositide-dependent protein kinase 1 (Homo sapiens) (UniProt O15530); assay: Inhibition of human PDK1 assessed as residual activity at 1 uM relative to control
[4] = target: Mitogen-activated protein kinase kinase kinase 7 (Homo sapiens) (UniProt O43318); assay: Inhibition of human TAK1 assessed as residual activity at 1 uM relative to control
Mitogen-activated protein kinase kinase kinase 7 (Homo sapiens), sequence (O43318 whole entry): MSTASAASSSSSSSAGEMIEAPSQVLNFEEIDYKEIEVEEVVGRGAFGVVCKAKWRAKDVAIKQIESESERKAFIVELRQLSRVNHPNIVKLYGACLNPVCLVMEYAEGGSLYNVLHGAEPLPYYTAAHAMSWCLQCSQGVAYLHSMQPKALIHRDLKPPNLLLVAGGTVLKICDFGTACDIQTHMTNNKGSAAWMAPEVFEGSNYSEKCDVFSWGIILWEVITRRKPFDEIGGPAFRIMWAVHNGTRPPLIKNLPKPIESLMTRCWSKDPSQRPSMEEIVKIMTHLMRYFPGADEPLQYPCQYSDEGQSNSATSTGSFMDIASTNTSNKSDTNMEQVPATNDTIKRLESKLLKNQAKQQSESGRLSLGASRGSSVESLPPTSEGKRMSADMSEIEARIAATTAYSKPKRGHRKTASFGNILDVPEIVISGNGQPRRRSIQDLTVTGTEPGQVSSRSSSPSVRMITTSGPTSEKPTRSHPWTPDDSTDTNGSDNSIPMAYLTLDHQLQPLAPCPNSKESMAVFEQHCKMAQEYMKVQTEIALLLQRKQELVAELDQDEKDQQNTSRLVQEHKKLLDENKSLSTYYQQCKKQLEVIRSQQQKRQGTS

LOX IMVI = assay: Antiproliferative activity against human LOXIMVI cells after 3 days by sulforhodamine B assay; format: functional; details: 72 h; in short: as §1
[5] = target: Fibroblast growth factor receptor 1 (Homo sapiens) (UniProt P11362); assay: Inhibition of FGF-R1 (unknown origin) assessed as residual activity at 10 uM relative to control
[6] = target: RAC-beta serine/threonine-protein kinase (Homo sapiens) (UniProt P31751); assay: Inhibition of human PKBbeta assessed as residual activity at 1 uM relative to control
[7] = target: Proto-oncogene tyrosine-protein kinase receptor Ret (Homo sapiens) (UniProt P07949); assay: Inhibition of RET (unknown origin) assessed as residual activity at 10 uM relative to control
[8] = target: Platelet-derived growth factor receptor beta (Homo sapiens) (UniProt P09619); assay: Inhibition of human PDGFRbeta assessed as residual activity at 1 uM relative to control
[9] = target: T1, Casein kinase II (Homo sapiens); assay: Inhibition of CK2 in human MCF7 cells assessed as time of delay for GSK3beta phosphorylation at Ser9 at 1 uM by Western blot analysis; format: cell-based
In short: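 MCF7 cells were grown at 37 °C and 5% CO2 in DMEM with 10% heat-inactivated FBS and penicillin/streptomycin. Cells were exposed to 1 µM for the indicated times, with DMSO as the untreated control. Extracts were made in urea lysis buffer, and 20–40 µg protein was run on 10% SDS–PAGE. Blots were probed with primary antibodies (1:1000, overnight, 4 °C) and read by ECL, with β-actin as loading control.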

A549 = assay: Antiproliferative activity against human A549 cells after 3 days by sulforhodamine B assay; format: functional; details: A549, 72 h; in short: as §1
[10] = target: Homeodomain-interacting protein kinase 1 (Homo sapiens) (UniProt Q86Z02); assay: Inhibition of human HIPK1 assessed as residual activity at 1 uM relative to control
[11] = target: Insulin-like growth factor 1 receptor (Homo sapiens) (UniProt P08069); assay: Inhibition of human IGF-1R assessed as residual activity at 1 uM relative to control
[12] = target: Discoidin domain-containing receptor 2 (Homo sapiens) (UniProt Q16832); assay: Inhibition of human DDR2 assessed as residual activity at 1 uM relative to control
[13] = target: Serine/threonine-protein kinase PLK2 (Homo sapiens) (UniProt Q9NYY3); assay: Inhibition of human Snk assessed as residual activity at 1 uM relative to control
[14] = target: Serine/threonine-protein kinase TAO1 (Homo sapiens) (UniProt Q7L7X3); assay: Inhibition of human TAO1 assessed as residual activity at 1 uM relative to control
Serine/threonine-protein kinase TAO1 (Homo sapiens), sequence (Q7L7X3 whole entry): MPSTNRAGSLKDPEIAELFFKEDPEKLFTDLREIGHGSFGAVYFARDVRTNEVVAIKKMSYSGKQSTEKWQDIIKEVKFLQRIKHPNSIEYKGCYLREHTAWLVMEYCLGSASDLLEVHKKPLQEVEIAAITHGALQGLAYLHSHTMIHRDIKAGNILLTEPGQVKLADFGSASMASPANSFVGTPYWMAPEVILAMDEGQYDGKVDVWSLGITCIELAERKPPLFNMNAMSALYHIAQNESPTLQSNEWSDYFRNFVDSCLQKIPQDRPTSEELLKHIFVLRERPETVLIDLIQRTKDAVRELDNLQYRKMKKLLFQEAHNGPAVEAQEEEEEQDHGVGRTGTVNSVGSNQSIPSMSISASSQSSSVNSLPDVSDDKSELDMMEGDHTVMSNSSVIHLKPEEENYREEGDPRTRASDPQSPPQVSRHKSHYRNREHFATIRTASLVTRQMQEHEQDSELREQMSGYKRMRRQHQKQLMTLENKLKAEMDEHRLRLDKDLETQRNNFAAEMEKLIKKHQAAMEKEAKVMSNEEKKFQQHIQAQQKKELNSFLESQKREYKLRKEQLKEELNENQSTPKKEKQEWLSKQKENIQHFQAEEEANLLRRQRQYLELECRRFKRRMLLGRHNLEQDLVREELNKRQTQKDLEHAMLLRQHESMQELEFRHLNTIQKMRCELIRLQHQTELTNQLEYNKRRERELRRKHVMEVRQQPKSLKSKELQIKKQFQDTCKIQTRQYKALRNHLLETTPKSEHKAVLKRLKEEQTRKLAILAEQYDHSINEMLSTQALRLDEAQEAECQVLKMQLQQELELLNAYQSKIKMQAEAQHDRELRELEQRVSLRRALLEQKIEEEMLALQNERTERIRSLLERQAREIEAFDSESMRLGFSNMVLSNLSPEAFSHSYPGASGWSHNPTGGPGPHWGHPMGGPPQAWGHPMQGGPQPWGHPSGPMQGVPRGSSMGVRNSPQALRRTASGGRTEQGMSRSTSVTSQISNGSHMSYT

[15] = target: Tyrosine-protein kinase JAK2 (Homo sapiens) (UniProt O60674); assay: Inhibition of JAK2 (unknown origin) assessed as residual activity at 10 uM relative to control
[16] = target: Protein kinase C beta type (Homo sapiens) (UniProt P05771); assay: Inhibition of human PKCbeta2 assessed as residual activity at 1 uM relative to control
Protein kinase C beta type (Homo sapiens), sequence (P05771 2-671 limits assumed): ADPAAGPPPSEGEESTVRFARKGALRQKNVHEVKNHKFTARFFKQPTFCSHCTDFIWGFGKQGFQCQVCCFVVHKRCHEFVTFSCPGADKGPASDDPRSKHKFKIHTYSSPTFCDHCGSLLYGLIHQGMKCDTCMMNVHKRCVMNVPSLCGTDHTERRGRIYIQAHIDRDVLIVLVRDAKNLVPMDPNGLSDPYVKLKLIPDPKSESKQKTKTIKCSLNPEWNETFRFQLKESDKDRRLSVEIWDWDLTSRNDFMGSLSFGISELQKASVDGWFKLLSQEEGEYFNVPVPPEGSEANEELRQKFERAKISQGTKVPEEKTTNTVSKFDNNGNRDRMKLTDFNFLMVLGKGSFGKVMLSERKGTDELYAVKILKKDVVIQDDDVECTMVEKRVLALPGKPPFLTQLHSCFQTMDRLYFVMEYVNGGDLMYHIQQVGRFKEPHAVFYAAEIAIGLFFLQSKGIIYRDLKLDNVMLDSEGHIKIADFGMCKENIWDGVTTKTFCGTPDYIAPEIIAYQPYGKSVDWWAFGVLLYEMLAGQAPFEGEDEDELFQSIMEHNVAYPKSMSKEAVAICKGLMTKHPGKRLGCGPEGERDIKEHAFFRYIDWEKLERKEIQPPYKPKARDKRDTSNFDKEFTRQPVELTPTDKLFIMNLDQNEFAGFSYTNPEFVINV

HCT-116 = assay: Antiproliferative activity against human HCT116 cells after 3 days by sulforhodamine B assay; format: functional; details: HCT-116, 72 h; in short: as §1
[17] = target: Inhibitor of nuclear factor kappa-B kinase subunit beta (Homo sapiens) (UniProt O14920); assay: Inhibition of human IKKbeta assessed as residual activity at 1 uM relative to control
[18] = target: Serine/threonine-protein kinase Nek11 (Homo sapiens) (UniProt Q8NG66); assay: Inhibition of human NEK11 assessed as residual activity at 1 uM relative to control
SK-MEL-5 = assay: Antiproliferative activity against human SK-MEL-5 cells after 3 days by sulforhodamine B assay; format: functional; details: SK-MEL-5, 72 h; in short: as §1
[19] = target: RAC-alpha serine/threonine-protein kinase (Homo sapiens) (UniProt P31749); assay: Inhibition of human PKBalpha assessed as residual activity at 1 uM relative to control
[20] = target: LIM domain kinase 1 (Homo sapiens) (UniProt P53667); assay: Inhibition of human LIMK1 assessed as residual activity at 1 uM relative to control
LIM domain kinase 1 (Homo sapiens), sequence (P53667 whole entry, looked up, the tested form may be a part): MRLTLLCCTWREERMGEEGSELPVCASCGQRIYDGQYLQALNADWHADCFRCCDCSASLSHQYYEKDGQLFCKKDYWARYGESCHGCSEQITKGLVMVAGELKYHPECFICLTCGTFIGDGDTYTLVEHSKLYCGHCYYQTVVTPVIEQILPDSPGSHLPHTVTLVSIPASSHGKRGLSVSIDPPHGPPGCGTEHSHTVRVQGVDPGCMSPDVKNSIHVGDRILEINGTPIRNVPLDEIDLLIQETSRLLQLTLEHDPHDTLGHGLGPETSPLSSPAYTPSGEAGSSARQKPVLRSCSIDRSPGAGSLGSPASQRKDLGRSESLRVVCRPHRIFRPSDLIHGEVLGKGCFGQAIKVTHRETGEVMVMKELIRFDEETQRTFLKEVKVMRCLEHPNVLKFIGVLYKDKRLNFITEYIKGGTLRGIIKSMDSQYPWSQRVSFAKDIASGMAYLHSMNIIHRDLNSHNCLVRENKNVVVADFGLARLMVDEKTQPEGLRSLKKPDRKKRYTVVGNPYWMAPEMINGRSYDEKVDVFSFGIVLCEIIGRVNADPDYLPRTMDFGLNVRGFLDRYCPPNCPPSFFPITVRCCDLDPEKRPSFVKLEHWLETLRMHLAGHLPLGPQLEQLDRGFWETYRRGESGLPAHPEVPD

[21] = target: Eukaryotic elongation factor 2 kinase (Homo sapiens) (UniProt O00418); assay: Inhibition of human eEF-2K assessed as residual activity at 1 uM relative to control
Eukaryotic elongation factor 2 kinase (Homo sapiens), sequence (O00418 whole entry): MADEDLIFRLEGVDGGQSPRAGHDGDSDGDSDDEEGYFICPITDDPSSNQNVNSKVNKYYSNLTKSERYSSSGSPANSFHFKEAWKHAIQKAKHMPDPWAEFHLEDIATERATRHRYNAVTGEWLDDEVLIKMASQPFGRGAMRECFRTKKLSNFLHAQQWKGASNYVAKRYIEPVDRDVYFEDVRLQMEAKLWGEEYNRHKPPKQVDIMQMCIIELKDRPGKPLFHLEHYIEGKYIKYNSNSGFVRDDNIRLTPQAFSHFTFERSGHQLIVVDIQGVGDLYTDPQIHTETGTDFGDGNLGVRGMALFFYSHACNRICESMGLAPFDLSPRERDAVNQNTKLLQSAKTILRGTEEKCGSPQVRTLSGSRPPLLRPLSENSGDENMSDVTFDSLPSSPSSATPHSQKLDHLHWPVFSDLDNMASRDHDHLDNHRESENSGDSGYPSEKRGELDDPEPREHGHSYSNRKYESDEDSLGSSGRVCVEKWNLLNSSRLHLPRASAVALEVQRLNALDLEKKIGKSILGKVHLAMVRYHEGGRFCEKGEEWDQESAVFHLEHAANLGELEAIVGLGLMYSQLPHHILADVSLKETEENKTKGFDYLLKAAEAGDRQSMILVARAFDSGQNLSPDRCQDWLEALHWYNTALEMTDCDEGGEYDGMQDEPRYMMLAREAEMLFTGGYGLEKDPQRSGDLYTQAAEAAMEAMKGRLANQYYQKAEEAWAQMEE

SNB-19 = assay: Antiproliferative activity against human SNB19 cells after 3 days by sulforhodamine B assay; format: functional; details: SNB-19, 72 h
MDA-MB-435 = assay: Antiproliferative activity against human MDA-MB-435 cells after 3 days by sulforhodamine B assay; format: functional; details: MDA-MB-435, 72 h; in short: as §1
[22] = target: SRSF protein kinase 2 (Homo sapiens) (UniProt P78362); assay: Inhibition of human SRPK2 assessed as residual activity at 1 uM relative to control
[23] = target: Serine/threonine-protein kinase ULK2 (Homo sapiens) (UniProt Q8IYT8); assay: Inhibition of human ULK2 assessed as residual activity at 1 uM relative to control
[24] = target: Mitogen-activated protein kinase 1 (Homo sapiens) (UniProt P28482); assay: Inhibition of human MAPK1 assessed as residual activity at 1 uM relative to control
[25] = target: Cyclin-dependent kinase 5/CDK5 activator 1 (Homo sapiens) (UniProt Q00535+Q15078); assay: Inhibition of CDK5/p35NCK (unknown origin) assessed as residual activity at 10 uM relative to control; format: protein-complex assay
Cyclin-dependent kinase 5/CDK5 activator 1 (Homo sapiens), sequence (Q00535 whole entry): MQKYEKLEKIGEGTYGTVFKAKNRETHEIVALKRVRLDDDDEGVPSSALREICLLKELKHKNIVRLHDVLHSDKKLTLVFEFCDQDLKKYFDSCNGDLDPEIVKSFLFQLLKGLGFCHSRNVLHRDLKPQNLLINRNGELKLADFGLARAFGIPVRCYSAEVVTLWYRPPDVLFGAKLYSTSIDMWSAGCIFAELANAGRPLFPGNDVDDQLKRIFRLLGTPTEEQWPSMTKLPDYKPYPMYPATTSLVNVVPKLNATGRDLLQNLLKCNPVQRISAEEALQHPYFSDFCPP
Cyclin-dependent kinase 5/CDK5 activator 1 (Homo sapiens), sequence (Q15078 99-307 partner limits assumed): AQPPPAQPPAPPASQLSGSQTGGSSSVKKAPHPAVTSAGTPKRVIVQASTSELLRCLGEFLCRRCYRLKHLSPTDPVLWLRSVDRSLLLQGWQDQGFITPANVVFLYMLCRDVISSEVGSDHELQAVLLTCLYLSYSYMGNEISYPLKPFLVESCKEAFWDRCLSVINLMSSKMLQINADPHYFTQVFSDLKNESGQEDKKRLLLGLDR

With `O=C1Nc2ncccc2/C1=C1/Nc2ncccc2C1=O` the GI50 (IGROV-1) was 577 nM, the GI50 (SK-MEL-28) was 2830 nM and the inhibition [1] was “Active”. The Activity [2] was 89%, the Activity [3] was 97% and the Activity [4] was 95%. It also gave a GI50 (LOX IMVI) of 338 nM, an Activity [5] of 81% and an Activity [6] of 87%. It also gave an Activity [7] of 97%, an Activity [8] of 160% and a TIME [9] of 0.5 h. The GI50 (A549) was 236 nM, the Activity [10] was 80% and the Activity [11] was 112%. The Activity [12] was 119%, the Activity [13] was 83% and the Activity [14] was 98%. The Activity [15] was 92%, the Activity [16] was 101% and the GI50 (HCT-116) was 1010 nM. It also gave an Activity [17] of 110%, an Activity [18] of 73% and a GI50 (SK-MEL-5) of 160 nM. The Activity [19] was 94%, the Activity [20] was 80% and the Activity [21] was 94%. It also gave a GI50 (SNB-19) of 517 nM, a GI50 (MDA-MB-435) of 198 nM and an Activity [22] of 108%. It also gave an Activity [23] of 65%, an Activity [24] of 96% and an Activity [25] of 104%.

From ChEMBL document CHEMBL3098105, “7,7'-Diazaindirubin--a small molecule inhibitor of casein kinase 2 in vitro and in cells” (Bioorg Med Chem, 2014)
